Starred links: 1 amine or outer side, 2 acyl side, 3 side chain; linkers in the order of their positions; H or OH if unused. Non-standard residues stand in square brackets, D forms with d. Residues, ends and D or L forms follow the SMILES beside them. dTrp(2-Me) = Cc1[nH]c2ccccc2c1C[C@@H](N)C(=O)O; azaTyr = O=C(N(Cc1ccc(O)cc1)N[*:1])[*:2]; azaPhe = O=C(N(Cc1ccccc1)N[*:1])[*:2]; X1 = O=C(N(CCc1ccccc1)N[*:1])[*:2]; azaLeu = CC(C)CN(N[*:1])C(=O)[*:2]; azaPro = O=C(N1CCCN1[*:1])[*:2]; azaGly = NNC(=O)O
Experiments:
Platelet glycoprotein 4 = Platelet glycoprotein 4 (Rattus norvegicus, UniProt Q07969); test: Displacement of photoactivatable [125I]-Tyr-Bpa-Ala-Hexarelin from CD36 in Sprague-Dawley rat cardiac membranes incubated for 60 mins by densitometry; type: cell membranes, Membrane
Platelet glycoprotein 4, sequence (Q07969 whole entry): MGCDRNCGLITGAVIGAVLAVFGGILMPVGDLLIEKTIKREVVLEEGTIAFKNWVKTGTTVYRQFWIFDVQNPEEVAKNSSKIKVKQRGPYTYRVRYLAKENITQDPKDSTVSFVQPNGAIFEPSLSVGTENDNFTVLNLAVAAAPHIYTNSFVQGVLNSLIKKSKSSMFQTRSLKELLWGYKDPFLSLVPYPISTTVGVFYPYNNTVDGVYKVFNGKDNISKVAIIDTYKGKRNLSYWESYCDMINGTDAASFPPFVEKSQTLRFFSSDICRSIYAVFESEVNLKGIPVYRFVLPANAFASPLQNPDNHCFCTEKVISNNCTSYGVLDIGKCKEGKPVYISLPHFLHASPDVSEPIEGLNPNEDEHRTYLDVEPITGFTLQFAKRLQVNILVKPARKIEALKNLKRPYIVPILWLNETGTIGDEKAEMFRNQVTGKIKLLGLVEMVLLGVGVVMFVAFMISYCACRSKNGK

[1] = biological target: Growth hormone secretagogue receptor type 1 (Homo sapiens, UniProt Q92847); test: Displacement of [125I]ghrelin expressed in LLC-PK1 cells incubated for 1 hr by gamma counting method; type: cell-based
Growth hormone secretagogue receptor type 1, sequence (Q92847 whole entry): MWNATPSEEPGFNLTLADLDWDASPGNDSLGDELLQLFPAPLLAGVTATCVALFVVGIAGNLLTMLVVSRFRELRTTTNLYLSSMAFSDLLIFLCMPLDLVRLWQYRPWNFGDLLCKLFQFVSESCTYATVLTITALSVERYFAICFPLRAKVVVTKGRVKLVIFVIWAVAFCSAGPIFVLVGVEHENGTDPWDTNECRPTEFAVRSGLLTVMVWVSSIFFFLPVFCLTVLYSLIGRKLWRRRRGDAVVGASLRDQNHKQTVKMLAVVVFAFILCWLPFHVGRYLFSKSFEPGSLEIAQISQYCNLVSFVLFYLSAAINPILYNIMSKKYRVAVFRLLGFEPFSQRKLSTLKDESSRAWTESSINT
In short: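 Membranes from LLC-PK1 cells transiently transfected with GHS-R1a (CaPO₄; harvested 24 h later; freeze/thaw lysis, 10000g), 10 μg protein/tube. Incubated with ¹²⁵I-ghrelin (40,000 cpm) and competitor 10⁻¹² to 10⁻⁵ M, 1 h at RT, in Tris/MgCl₂/EDTA/bacitracin buffer pH 7.3. Nonspecific binding set with 10⁻⁵ M competitor. Bound separated by filtration on PEI-soaked GF/C filters, gamma counted.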

IC50 (Platelet glycoprotein 4) | IC50 [1] | Structure (SMILES)
> 10 µM | > 10 µM | C[C@H](NC(=O)[C@H](C)NC(=O)N(Cc1ccccc1)NC(=O)C(N)Cc1cnc[nH]1)C(=O)N[C@H](Cc1ccccc1)C(=O)N[C@@H](CCCCN)C(N)=O (some centres undefined)
> 10 µM | > 10 µM | C[C@H](NC(=O)[C@H](C)NC(=O)N(Cc1ccc(O)cc1)NC(=O)C(N)Cc1cnc[nH]1)C(=O)N[C@H](Cc1ccccc1)C(=O)N[C@@H](CCCCN)C(N)=O (some centres undefined)
6.66 µM |  | CC(C)CN(NC(=O)[C@@H](Cc1c[nH]c2ccccc12)NC(=O)[C@H](C)N)C(=O)N[C@@H](Cc1c[nH]c2ccccc12)C(=O)N[C@H](Cc1ccccc1)C(=O)N[C@@H](CCCCN)C(N)=O
> 10 µM | > 10 µM | NCCCC[C@H](NC(=O)[C@@H](Cc1ccccc1)NC(=O)[C@@H]1CCCN1C(=O)NNC(=O)[C@@H](Cc1c[nH]c2ccccc12)NC(=O)[C@@H](N)Cc1cnc[nH]1)C(N)=O
> 10 µM | > 10 µM | C[C@H](NC(=O)N1CCCN1C(=O)[C@@H](N)Cc1cnc[nH]1)C(=O)N[C@@H](Cc1c[nH]c2ccccc12)C(=O)N[C@H](Cc1ccccc1)C(=O)N[C@@H](CCCCN)C(N)=O
> 10 µM | 3.86 µM | CCC(=O)N[C@H](Cc1c[nH]c2ccccc12)C(=O)NN(CC(C)C)C(=O)N[C@@H](Cc1c[nH]c2ccccc12)C(=O)N[C@H](Cc1ccccc1)C(=O)N[C@@H](CCCCN)C(N)=O
13.3 µM |  | CC(C)CN(NC(=O)[C@@H](Cc1c[nH]c2ccccc12)NC(=O)[C@@H](C)N)C(=O)N[C@@H](Cc1c[nH]c2ccccc12)C(=O)N[C@H](Cc1ccccc1)C(=O)N[C@@H](CCCCN)C(N)=O
10.5 µM | 5.41 µM | CC(C)CN(NC(=O)[C@@H](Cc1c[nH]c2ccccc12)NC(=O)CN)C(=O)N[C@@H](Cc1c[nH]c2ccccc12)C(=O)N[C@H](Cc1ccccc1)C(=O)N[C@@H](CCCCN)C(N)=O
7.97 µM | 1.17 µM | CC(C)CN(NC(=O)[C@@H](Cc1c[nH]c2ccccc12)NC(=O)[C@@H]1CCCN1)C(=O)N[C@@H](Cc1c[nH]c2ccccc12)C(=O)N[C@H](Cc1ccccc1)C(=O)N[C@@H](CCCCN)C(N)=O
9.01 µM | 4.55 µM | CC(C)CN(NC(=O)[C@@H](Cc1c[nH]c2ccccc12)NC(=O)[C@@H](N)Cc1cnc[nH]1)C(=O)N[C@@H](Cc1c[nH]c2ccccc12)C(=O)N[C@H](Cc1ccccc1)C(N)=O
> 10 µM | 85.6 µM | CC(C)CN(NC(=O)[C@@H](Cc1c[nH]c2ccccc12)NC(=O)[C@@H](N)Cc1cnc[nH]1)C(=O)N[C@@H](Cc1c[nH]c2ccccc12)C(N)=O
36.9 µM | > 10 µM | C[C@H](N)C(=O)NN(Cc1ccc(O)cc1)C(=O)N[C@@H](C)C(=O)N[C@@H](Cc1c[nH]c2ccccc12)C(=O)N[C@H](Cc1ccccc1)C(=O)N[C@@H](CCCCN)C(N)=O (H-A[azaTyr]AW[dF]K-NH2)
> 10 µM | > 10 µM | C[C@H](NC(=O)N(Cc1ccccc1)NC(=O)[C@@H](N)Cc1cnc[nH]1)C(=O)N[C@@H](Cc1c[nH]c2ccccc12)C(=O)N[C@H](C)C(=O)N[C@@H](CCCCN)C(N)=O (H-H[azaPhe]AW[dA]K-NH2)
> 10 µM |  | C[C@H](NC(=O)[C@@H](Cc1ccccc1)NC(=O)[C@H](Cc1c[nH]c2ccccc12)NC(=O)[C@H](C)NC(=O)N(Cc1ccccc1)NC(=O)[C@@H](N)Cc1cnc[nH]1)C(N)=O (H-H[azaPhe]AW[dF]A-NH2)
> 10 µM | > 10 µM | C[C@H](NC(=O)N(Cc1ccc(O)cc1)NC(=O)[C@@H](N)Cc1cnc[nH]1)C(=O)N[C@@H](Cc1c[nH]c2ccccc12)C(=O)N[C@H](C)C(=O)N[C@@H](CCCCN)C(N)=O (H-H[azaTyr]AW[dA]K-NH2)
> 10 µM | > 10 µM | C[C@H](NC(=O)[C@@H](Cc1ccccc1)NC(=O)[C@H](Cc1c[nH]c2ccccc12)NC(=O)[C@H](C)NC(=O)N(Cc1ccc(O)cc1)NC(=O)[C@@H](N)Cc1cnc[nH]1)C(N)=O (H-H[azaTyr]AW[dF]A-NH2)
> 10 µM | > 10 µM | C[C@H](NC(=O)[C@@H](C)NC(=O)[C@@H](N)Cc1cnc[nH]1)C(=O)NN(Cc1ccccc1)C(=O)N[C@H](Cc1ccccc1)C(=O)N[C@@H](CCCCN)C(N)=O (H-H[dA]A[azaPhe][dF]K-NH2)
> 10 µM | > 10 µM | C[C@@H](NC(=O)[C@@H](N)Cc1cnc[nH]1)C(=O)NNC(=O)N[C@@H](Cc1c[nH]c2ccccc12)C(=O)N[C@H](Cc1ccccc1)C(=O)N[C@@H](CCCCN)C(N)=O (H-H[dA][azaGly]W[dF]K-NH2)
> 10 µM | > 10 µM | CC(C)CN(NC(=O)[C@@H](C)NC(=O)[C@@H](N)Cc1cnc[nH]1)C(=O)N[C@@H](Cc1c[nH]c2ccccc12)C(=O)N[C@H](Cc1ccccc1)C(=O)N[C@@H](CCCCN)C(N)=O (H-H[dA][azaLeu]W[dF]K-NH2)
> 10 µM | > 10 µM | C[C@H](NC(=O)[C@@H](Cc1c[nH]c2ccccc12)NC(=O)[C@@H](N)Cc1cnc[nH]1)C(=O)N[C@@H](Cc1c[nH]c2ccccc12)C(=O)N1CCCN1C(=O)N[C@@H](CCCCN)C(N)=O (H-H[dW]AW[azaPro]K-NH2)
1.82 µM |  | C[C@H](NC(=O)[C@@H](Cc1c[nH]c2ccccc12)NC(=O)[C@@H](N)Cc1c[nH]cn1)C(=O)N[C@@H](Cc1c[nH]c2ccccc12)C(=O)N[C@H](Cc1ccccc1)C(=O)N[C@@H](CCCCN)C(N)=O (H-H[dW]AW[dF]K-NH2)
> 10 µM |  | C[C@H](NC(=O)[C@@H](Cc1c[nH]c2ccccc12)NC(=O)[C@@H](N)Cc1cnc[nH]1)C(=O)NN(CCc1ccccc1)C(=O)N[C@H](Cc1ccccc1)C(=O)N[C@@H](CCCCN)C(N)=O (H-H[dW]A[X1][dF]K-NH2)
> 10 µM |  | CC(C)CN(NC(=O)[C@H](C)NC(=O)[C@@H](Cc1c[nH]c2ccccc12)NC(=O)[C@@H](N)Cc1cnc[nH]1)C(=O)N[C@H](Cc1ccccc1)C(=O)N[C@@H](CCCCN)C(N)=O (H-H[dW]A[azaLeu][dF]K-NH2)
> 10 µM | > 10 µM | C[C@H](NC(=O)[C@@H](Cc1c[nH]c2ccccc12)NC(=O)[C@@H](N)Cc1cnc[nH]1)C(=O)NN(Cc1ccccc1)C(=O)N[C@H](C)C(=O)N[C@@H](CCCCN)C(N)=O (H-H[dW]A[azaPhe][dA]K-NH2)
> 10 µM | > 10 µM | C[C@H](NC(=O)[C@@H](Cc1ccccc1)NC(=O)N(Cc1ccccc1)NC(=O)[C@H](C)NC(=O)[C@@H](Cc1c[nH]c2ccccc12)NC(=O)[C@@H](N)Cc1cnc[nH]1)C(N)=O (H-H[dW]A[azaPhe][dF]A-NH2)
> 10 µM |  | C[C@H](NC(=O)[C@@H](Cc1ccccc1)NC(=O)[C@H](Cc1c[nH]c2ccccc12)NC(=O)NNC(=O)[C@@H](Cc1c[nH]c2ccccc12)NC(=O)[C@@H](N)Cc1cnc[nH]1)C(N)=O (H-H[dW][azaGly]W[dF]A-NH2)
 | 0.0159 µM | Cc1[nH]c2ccccc2c1C[C@@H](NC(=O)[C@@H](N)Cc1cnc[nH]1)C(=O)N[C@@H](C)C(=O)N[C@@H](Cc1c[nH]c2ccccc12)C(=O)N[C@H](Cc1ccccc1)C(=O)N[C@@H](CCCCN)C(N)=O [EXAMORELIN] (H-H[dTrp(2-Me)]AW[dF]K-NH2)

Structure (SMILES) | IC50 (Platelet glycoprotein 4) | IC50 [1]
C[C@H](NC(=O)N(Cc1ccccc1)NC(=O)C(N)Cc1cnc[nH]1)C(=O)N[C@@H](Cc1c[nH]c2ccccc12)C(=O)N[C@H](Cc1ccccc1)C(=O)N[C@@H](CCCCN)C(N)=O (some centres undefined) | 72.4 µM | 16.1 µM
C[C@H](NC(=O)N(Cc1cccc2ccccc12)NC(=O)C(N)Cc1cnc[nH]1)C(=O)N[C@@H](Cc1c[nH]c2ccccc12)C(=O)N[C@H](Cc1ccccc1)C(=O)N[C@@H](CCCCN)C(N)=O (some centres undefined) | > 10 µM | 
